# Source: publication PMC3325786 (Cancer Research, 2011)
# DNP = 2,4-dinitrophenyl quencher group; MCA = fluorogenic coumarin group
# What was measured:
# Taspase1 [1] = molecular target: T1, Taspase1 (Homo sapiens, UniProt Q9H6P5); test: FRET-based Taspase1 cleavage assay with FRPR reporter; assay type: biochemical
# T1 sequence (Q9H6P5 1-233 limits assumed): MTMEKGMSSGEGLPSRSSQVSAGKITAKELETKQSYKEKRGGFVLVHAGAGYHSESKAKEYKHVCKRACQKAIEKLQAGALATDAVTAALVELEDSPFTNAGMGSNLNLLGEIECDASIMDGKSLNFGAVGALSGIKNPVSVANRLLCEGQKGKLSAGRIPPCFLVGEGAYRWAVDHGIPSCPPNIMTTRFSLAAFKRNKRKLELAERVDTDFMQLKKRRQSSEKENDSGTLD
# T1 sequence (Q9H6P5 234-420 limits assumed): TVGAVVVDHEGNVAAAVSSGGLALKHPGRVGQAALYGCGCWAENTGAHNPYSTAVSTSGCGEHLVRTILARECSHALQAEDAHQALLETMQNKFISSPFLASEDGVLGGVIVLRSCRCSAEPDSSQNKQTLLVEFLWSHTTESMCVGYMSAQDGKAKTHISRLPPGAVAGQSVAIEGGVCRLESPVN
# Taspase1 [2] = molecular target: T1, Taspase1; test: In vitro cleavage of radiolabeled p75MLL reporter by recombinant Taspase1; assay type: biochemical; conditions: for activity against Taspase1 (cleavage of p75MLL): in vitro cleavage assay
# MMTV-wnt breast cancers = test: MMTV-wnt mouse breast cancer model; assay type: in vivo; conditions: every other day, 5 intravenous injections
# MMTV-neu breast cancers = test: MMTV-neu mouse breast cancer model; assay type: in vivo; conditions: every other day, 5 intravenous injections
# [3] = system: Taspase1−/−;Taspase1 MEFs; test: MTT relative cell number in SV40-transformed MEFs; assay type: cell-based, mouse; conditions: 1uM, 2 days
# [4] = In vivo toxicity profile after short term tail vein injections; design: species or system mouse
# autotaxin = conditions: cited from earlier work
# U251 cells = test: Growth inhibition of NCI60 brain tumor cell lines; assay type: cell-based, human; conditions: NCI DTP GI50 data confirmed by MTT, 2 days
# [5] = molecular target: T2, Taspase1 precursor (p50T1α-β) (Homo sapiens, UniProt Q9H6P5); test: Intramolecular autoproteolysis of radiolabeled Taspase1 precursor p50T1α-β; assay type: biochemical; conditions: increasing amounts, 6 hours at 30°C
# T2 sequence (Q9H6P5 1-420): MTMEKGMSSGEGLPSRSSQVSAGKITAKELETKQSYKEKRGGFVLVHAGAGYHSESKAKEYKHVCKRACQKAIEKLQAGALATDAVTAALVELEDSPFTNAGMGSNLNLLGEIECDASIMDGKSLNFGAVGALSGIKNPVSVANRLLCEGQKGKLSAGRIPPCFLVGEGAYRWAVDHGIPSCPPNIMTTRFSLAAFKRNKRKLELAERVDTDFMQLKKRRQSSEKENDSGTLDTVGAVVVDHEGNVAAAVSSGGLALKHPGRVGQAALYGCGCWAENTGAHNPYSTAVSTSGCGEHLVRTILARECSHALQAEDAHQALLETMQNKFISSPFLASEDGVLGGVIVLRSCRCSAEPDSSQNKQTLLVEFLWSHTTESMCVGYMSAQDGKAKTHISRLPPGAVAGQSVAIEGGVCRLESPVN
# Summary of the method: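 Radiolabeled 50 kD Taspase1 precursor (p50T1α-β, 0.5 μl) incubated in cleavage buffer at 30°C for 6 hours with indicated concentrations of test compound. Maturation is scored as autoproteolytic conversion to the 28 kD α and 22 kD β subunits.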
# U251 xenograft = test: U251 brain tumor xenograft, bioluminescent imaging; assay type: in vivo, mouse; conditions: treated on days 0, 2 and 4; compared to vehicle
# Summary of the method: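 U251 cells stably expressing firefly luciferase were implanted subcutaneously into the flanks of male NOD-scid IL2Rγ−/− mice aged 6–8 weeks on day −1. Test compound was given at indicated doses on days 0, 2 and 4. Tumor mass was followed by bioluminescence imaging, normalized to 1 at day 0. Mean ± SD of 4 tumors per arm.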
# Caspase8 = Caspase8 (Homo sapiens, UniProt Q14790); test: Caspase8-p22Bid in vitro cleavage assay; assay type: biochemical; conditions: 1 mM compound, 250 ng rCaspase8
# Caspase8, sequence (Q14790 217-374 limits assumed, species assumed): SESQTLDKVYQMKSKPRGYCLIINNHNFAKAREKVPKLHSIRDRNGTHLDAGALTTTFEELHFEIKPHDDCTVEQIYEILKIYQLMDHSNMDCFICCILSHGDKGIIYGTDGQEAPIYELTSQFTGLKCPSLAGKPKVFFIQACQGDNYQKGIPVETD
# Caspase8, sequence (Q14790 385-479 limits assumed, species assumed): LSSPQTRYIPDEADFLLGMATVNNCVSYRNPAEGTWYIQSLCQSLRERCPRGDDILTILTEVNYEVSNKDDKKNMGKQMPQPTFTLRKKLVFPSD
# [6] = short term tail vein injections
molecule,measurement,setting,value
"MCA-KISQLDGVDD-DNP ({MCA}-KISQLDGVDD-{DNP}) [FRPR, reference compound]",Km,"Taspase1 [1]; read-out: apparent KM, substrate of Taspase1",9.06 ± 2.8 µM
O=[N+]([O-])c1cccc(NCNc2cccc([N+](=O)[O-])c2)c1 [NSC47905],activity against Taspase1 (cleavage of p75MLL),Taspase1 [2],no demonstrable activity
COc1ccc(C(=O)OCc2ccc3c(c2)OCO3)cc1 [NSC23953],activity against Taspase1 (cleavage of p75MLL),Taspase1 [2],no demonstrable activity
Cc1cc(Cc2ccc3c(c2)OCO3)ccc1OCC(=O)O [NSC352678],activity against Taspase1 (cleavage of p75MLL),Taspase1 [2],no demonstrable activity
"CC(C)C[C@H](NC(=O)[C@H](Cc1ccccc1)NC(=O)c1cnccn1)B(O)O [Bortezomib, reference compound]",activity against Taspase1 (cleavage of p75MLL),Taspase1 [2],no activity
"O=[As](O)(O)O [arsenic acid, reference compound]",inhibition of Taspase1 by free arsenic acid,"Taspase1 [2]; up to 1 mM, 5 ng rTaspase1, 30 min preincubation",no detectable inhibition
O=C(O)Cc1ccc(Oc2ccc(CC(=O)O)cc2)cc1 [NSC74084],activity against Taspase1 (cleavage of p75MLL),Taspase1 [2],no demonstrable activity
"O=[As](O)(O)c1ccc(Cc2ccc([As](=O)(O)O)cc2)cc1 [NSC48300, [4-[(4-arsonophenyl)methyl]phenyl] arsonic acid]",mode of inhibition,Taspase1 [1]; non-linear regression of reaction curves,non-competitive
same,IC50,Taspase1 [2],~7.5 µM
same,reversible or irreversible inhibition (extended pre-incubation),"Taspase1 [2]; 5 μM, pre-incubation for extended periods of time",reversible
same,growth of MMTV-wnt breast cancers,MMTV-wnt breast cancers,no effects
same,growth of MMTV-neu breast cancers,MMTV-neu breast cancers,consistently disrupted the growth
same,sensitivity compared to parental Taspase1−/− cell line,[3],increased sensitivity
same,hemoglobin levels,[4]; complete blood counts,decrease
same,white blood cell counts,[4]; complete blood counts,decrease
same,injection site damage,[4]; repetitive tail vein treatment,fibrotic damages of regional vessels at injection sites
same,blood chemistry: LDH level,[4]; [6],significant decrease
same,blood chemistry: electrolytes and kidney functions,[4]; [6],certain alterations
same,histological examination of major organs,[4]; [6],did not reveal any obvious abnormalities
same,lysophospholipase D activity of autotaxin,autotaxin,inhibited
same,sensitivity to treatment in vitro among NCI60 brain tumor cell lines,U251 cells,most sensitive
same,impact on Taspase1 autoproteolysis,[5],no impact
same,tumor growth by bioluminescent imaging,U251 xenograft,stasis of tumor growth
same,specificity: Caspase8-mediated cleavage of p22Bid,Caspase8,specifically targeted Taspase1
